Assay results from article PMC12238359 (Scientific Reports, 2025).

Columns and labels:
HDAC1 = HDAC1 (Homo sapiens, UniProt Q13547); test: HDAC inhibitory assay, HDAC1; format: biochemical
HDAC6 = molecular target: T1, HDAC6 (Homo sapiens, UniProt Q9UBN7); test: HDAC inhibitory assay, HDAC6; format: biochemical
T1 sequence (Q9UBN7 1-1215): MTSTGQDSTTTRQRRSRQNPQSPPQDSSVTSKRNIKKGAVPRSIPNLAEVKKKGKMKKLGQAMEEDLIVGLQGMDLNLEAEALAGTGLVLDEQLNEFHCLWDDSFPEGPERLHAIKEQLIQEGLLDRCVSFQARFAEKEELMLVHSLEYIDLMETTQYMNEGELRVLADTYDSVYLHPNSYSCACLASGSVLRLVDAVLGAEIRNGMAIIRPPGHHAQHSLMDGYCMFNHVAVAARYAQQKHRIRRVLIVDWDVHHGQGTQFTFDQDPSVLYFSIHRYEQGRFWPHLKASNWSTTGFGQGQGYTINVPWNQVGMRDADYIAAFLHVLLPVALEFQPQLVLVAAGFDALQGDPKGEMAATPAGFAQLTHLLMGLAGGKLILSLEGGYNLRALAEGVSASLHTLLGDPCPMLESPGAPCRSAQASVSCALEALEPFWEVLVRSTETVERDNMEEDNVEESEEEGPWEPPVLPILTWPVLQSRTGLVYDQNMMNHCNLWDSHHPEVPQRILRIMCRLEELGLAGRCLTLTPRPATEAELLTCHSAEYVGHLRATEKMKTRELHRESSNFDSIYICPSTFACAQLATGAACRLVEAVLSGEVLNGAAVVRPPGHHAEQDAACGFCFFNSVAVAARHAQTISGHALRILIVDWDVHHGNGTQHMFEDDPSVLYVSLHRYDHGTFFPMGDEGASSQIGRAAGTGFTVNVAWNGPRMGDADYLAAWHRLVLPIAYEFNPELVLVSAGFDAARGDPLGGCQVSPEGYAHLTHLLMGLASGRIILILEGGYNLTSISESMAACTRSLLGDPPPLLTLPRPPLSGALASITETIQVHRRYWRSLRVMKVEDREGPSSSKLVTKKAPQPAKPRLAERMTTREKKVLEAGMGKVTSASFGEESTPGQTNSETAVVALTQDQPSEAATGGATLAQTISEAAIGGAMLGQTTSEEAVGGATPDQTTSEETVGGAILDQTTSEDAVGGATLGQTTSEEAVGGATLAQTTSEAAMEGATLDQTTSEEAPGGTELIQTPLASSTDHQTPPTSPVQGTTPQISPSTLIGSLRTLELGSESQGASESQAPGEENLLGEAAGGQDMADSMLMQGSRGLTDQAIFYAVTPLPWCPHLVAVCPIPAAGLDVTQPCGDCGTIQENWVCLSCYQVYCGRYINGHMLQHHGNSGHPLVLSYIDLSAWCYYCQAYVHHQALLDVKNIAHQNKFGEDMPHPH

HepG2 = test: In vitro anti-proliferation assay; format: cell-based
acetylated H3/H4 = test: Western blot of acetylated histone levels in HepG2 cells; format: cell-based; details: HepG2, 0.2, 0.5 µM, 24 h
In short: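 HepG2 cells were exposed to the test compound for 24 h, then lysed in RIPA buffer with protease inhibitors (10 min on ice) and centrifuged at 4 °C. Protein was measured by BCA, and equal amounts were denatured at 100 °C for 5 min. Blots were run on 10–15% SDS-PAGE and transferred to PVDF. Anti-acetyl-H3 was used at 1:1000, overnight at 4 °C, then HRP secondary antibody for 1 h at room temperature, with ECL detection. Bands were quantified against β-actin; mean ± SD of three separate experiments.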

HepG2 cells [1] = test: Colony formation assay; format: cell-based; details: HepG2, 14 days
In short: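 HepG2 cells were plated at 1000 per well in 6-well plates. After 24 h they were treated with a range of concentrations, with the medium refreshed every other day, and kept in fresh medium for 10–14 days. Colonies were fixed in methanol for 15 min, stained with 0.5% crystal violet for 15 min, photographed and counted manually.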

HepG2 cells [2] = test: Cell cycle analysis by flow cytometry; format: cell-based; details: HepG2, 0.5μM; for G2/M: control 25.34%; for S: control 32.99%; for G0/G1: control 41.67%
CDK4 and Cyclin D1 = test: Western blot of cell cycle regulators; format: cell-based; details: HepG2, 24 h
In short: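 For the immunoblot, HepG2 cells were treated at several concentrations for 24 h and lysed in RIPA buffer with protease inhibitors. Equal BCA-quantified protein was boiled for 5 min and resolved on 10–15% SDS-PAGE, then transferred to PVDF. Blots were blocked in 5% milk, incubated with primary antibody overnight at 4 °C and HRP secondary for 1 h, and detected by ECL. Band densities were quantified, with β-actin as loading control.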

HepG2 cells [3] = test: Annexin V-FITC/PI apoptosis analysis; format: cell-based; details: 48 h
Cl-PARP, Cl-caspase 3 = test: Western blot of apoptotic proteins; format: cell-based; details: HepG2, 24 h
In short: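 Treated HepG2 lysates (24 h exposure, RIPA buffer with protease inhibitors, BCA-normalised) were denatured at 100 °C for 5 min and run on 10–15% SDS-PAGE, then transferred to PVDF. Membranes were blocked in 5% milk, with primary antibody overnight at 4 °C and HRP secondary for 1 h at room temperature, and developed by ECL. Band intensity was normalised to β-actin; mean ± SD of three separate experiments.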

HepG2 cells [4] = test: Reactive oxygen species; format: cell-based; details: HepG2, 24 h
γH2AX = γH2AX immunofluorescence assay; format: cell-based; details: HepG2, 24 h, in comparison to SAHA
In short: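 HepG2 cells were grown on coverslips at 1 × 10^5 per well and treated over a concentration range for 24 h. Cells were fixed in 4% formaldehyde, then blocked and permeabilised in PBS-BSA with 0.3% Triton X-100 for 15 min at room temperature. Anti-γH2AX was applied overnight at 4 °C, then goat anti-rabbit IgG (1:500) for 30 min at room temperature. Nuclei were counterstained with DAPI and imaged by confocal microscopy.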

HepG2 cells [5] = test: Lactate dehydrogenase; format: cell-based; details: HepG2, 24 h
In short: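 HepG2 cells were seeded at 1 × 10^4 per well and exposed to a range of test compound concentrations for 24 h. Culture supernatant was mixed with LDH detection reagent and kept 30 min in the dark at ambient temperature. OD was read at 490 nm, with each sample in triplicate.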

GSDME-N, Cl-caspase3 = test: Western blot of pyroptosis markers; format: cell-based; details: HepG2, 24 h
In short: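 HepG2 cells were treated 24 h at the indicated concentrations, then lysed in RIPA with protease inhibitors (10 min on ice, 4 °C spin). Protein was measured by BCA, and equal amounts were boiled 5 min at 100 °C, run on 10–15% SDS-PAGE and transferred to PVDF. Membranes were blocked in 5% milk, probed with primaries overnight at 4 °C, then HRP secondary 1 h at room temperature. Detection was by ECL, with densitometry against β-actin; data are mean ± SD of three experiments.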

HepG2 xenografts = test: HepG2 xenograft model; format: in vivo, BALB/c nude mice
In short: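 Male BALB/c nude mice, 5–6 weeks old, were housed under SPF conditions (25 °C, 65% humidity, 12-h light/dark). They were implanted subcutaneously with 1 × 10^6 HepG2 cells. […] Excised tumors were immunostained for Ac-H3, Ac-H4, cleaved caspase-3, GSDME-N and Ki67, then image-scored over 5 fields.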

Sequence of HDAC1 (Q13547 whole entry): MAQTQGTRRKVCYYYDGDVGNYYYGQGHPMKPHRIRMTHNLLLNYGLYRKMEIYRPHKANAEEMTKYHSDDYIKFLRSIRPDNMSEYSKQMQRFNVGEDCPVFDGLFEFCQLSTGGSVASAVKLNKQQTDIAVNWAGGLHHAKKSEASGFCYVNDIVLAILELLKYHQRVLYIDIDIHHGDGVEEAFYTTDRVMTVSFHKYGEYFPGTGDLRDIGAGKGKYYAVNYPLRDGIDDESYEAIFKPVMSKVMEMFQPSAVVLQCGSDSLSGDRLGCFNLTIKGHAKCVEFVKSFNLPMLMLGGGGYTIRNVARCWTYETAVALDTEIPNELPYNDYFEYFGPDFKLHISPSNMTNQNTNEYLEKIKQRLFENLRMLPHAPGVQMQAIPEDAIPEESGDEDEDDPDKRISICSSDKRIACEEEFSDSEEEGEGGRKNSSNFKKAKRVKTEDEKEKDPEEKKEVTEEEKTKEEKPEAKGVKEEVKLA

SMILES | HDAC1 inhibitory activity relative to SAHA (HDAC1) | HDAC6 inhibitory activity relative to SAHA (HDAC6) | antiproliferative activity, times higher than SAHA (HepG2) [times] | level of acetyl-H3 and H4 (acetylated H3/H4) | colony formation (HepG2 cells [1]) | G2/M (HepG2 cells [2]) [%] | S (HepG2 cells [2]) [%] | G0/G1 (HepG2 cells [2]) [%] | levels of CDK4 and Cyclin D1 (CDK4 and Cyclin D1) | apoptosis of HepG2 cells (HepG2 cells [3]; 0.2 µM) [%] | apoptosis of HepG2 cells (HepG2 cells [3]; 0.5 µM) [%] | expression of Cl-PARP, Cl-caspase 3 (Cl-PARP, Cl-caspase 3) | ROS levels (HepG2 cells [4]) | nuclear γH2AX levels (γH2AX) | LDH release (HepG2 cells [5]) | GSDME N-terminal fragment level (GSDME-N, Cl-caspase3) | levels of active caspase-3 (GSDME-N, Cl-caspase3) | tumor growth inhibition (HepG2 xenografts; 10 mg/kg, ip, every two days, three weeks) | Ac-H3/H4, Cl-caspase3 and GSDME-N in tumor tissues (HepG2 xenografts; IHC at end of treatment) | Ki67 immunostaining of tumor tissues (HepG2 xenografts; IHC at end of treatment)
COc1ccc(N(Cc2csc(-c3ccccc3)n2)C(=O)CCCCCC(=O)NO)cc1 [Compound 15a, N^1-hydroxy-N^7-(4-methoxyphenyl)-N^7-((2-phenyl-4-thiazolyl)methyl)heptanediamide] | tenfold better | eightfold better | ~25 | increased the level of acetyl-H3 and H4 in a dose-dependent manner | suppress the formation of colonies in a dose-dependent manner | 22.85 | 13.72 | 61.42 | significantly reduced the levels of CDK4 and Cyclin D1 in a dose-dependent manner | 28.2 | 46.5 | upregulate the expression of Cl-PARP, Cl-caspase 3 in a dose-dependent manner | dose-dependently increased | induce γH2AX expression at a much lower concentration range | markedly increased | elevated levels of the N-terminal fragment of gasdermin E (GSDME) | elevated | superior inhibition observed at 10 mg/kg compared to that of SAHA | induced the increase of Ac- H3/H4 | dose-dependent reduction in Ki67 immunostaining
COc1ccc(N(Cc2csc(-c3ccc(C)cc3)n2)C(=O)CCCCCC(=O)NO)cc1 [Compound 15d, N^1-hydroxy-N^7-(4-methoxyphenyl)-N^7-((2-(4-tolyl)-4-thiazolyl)methyl)heptanediamide] | tenfold better | eightfold better | ~15 | increased the level of acetyl-H3 and H4 in a dose-dependent manner | suppress the formation of colonies in a dose-dependent manner | 24.34 | 18.3 | 57.36 | significantly reduced the levels of CDK4 and Cyclin D1 in a dose-dependent manner | 30 | 41.9 | upregulate the expression of Cl-PARP, Cl-caspase 3 in a dose-dependent manner | dose-dependently increased | induce γH2AX expression at a much lower concentration range | markedly increased | elevated levels of the N-terminal fragment of gasdermin E (GSDME) | elevated | – | – | –
